Reference: ChEMBL document CHEMBL1687909, “Design, synthesis, and biological evaluation of new cinnamic derivatives as antituberculosis agents” (J Med Chem, 2011)
In brackets after ≈: the same amount, converted by molar mass.

What was measured:
[1] = test system: Mycobacterium tuberculosis; assay: Antituberculosis activity against Mycobacterium tuberculosis 1400 harboring KatG mutant gene after 7 days by MTT assay; assay type: functional
In short: (§1)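 Colorimetric MTT microassay: serial 2-fold dilutions from DMSO stocks in Middlebrook 7H9 broth, bacterial suspension in 7H9 added. After 6 days, MTT (1 mg/mL) added; 1 day later solubilization buffer, OD 570 nm. MIC = lowest concentration inhibiting growth, untreated bacilli as growth control.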

[2] = test system: Mycobacterium tuberculosis; assay: Antituberculosis activity against Mycobacterium tuberculosis MYC5165 harboring InhA mutant gene after 7 days by MTT assay; assay type: functional; in short: as §1

COc1ccc(/C=C/C(=O)NNC(=O)c2ccncc2)cc1
MIC [1]: 320 µM (≈ 95.1 µg/mL) | MIC [2]: 16 µM (≈ 4.76 µg/mL)

NNC(=O)c1ccncc1 [ISONIAZID]
MIC [1]: 729 µM (≈ 100 µg/mL) | MIC [2]: 18 µM (≈ 2.47 µg/mL)

CC(C)=CCOc1ccc(/C=C/C(=O)NNC(=O)c2ccncc2)cc1
MIC [1]: 68 µM (≈ 23.9 µg/mL) | MIC [2]: 27 µM (≈ 9.49 µg/mL)

O=C(O)c1cn(C2CC2)c2cc(N3CCNCC3)c(F)cc2c1=O [CIPROFLOXACIN]
MIC [1]: 5 µM (≈ 1.66 µg/mL) | MIC [2]: 5 µM (≈ 1.66 µg/mL)

CC(C)=CCOc1ccc(/C=C/c2nnc3c4ccccc4cnn23)cc1
MIC [1]: 0.4 µM (≈ 0.143 µg/mL) | MIC [2]: 0.2 µM (≈ 0.0713 µg/mL)
